# Test results from ChEMBL document CHEMBL1124301, “Enantioselectivity of muscarinic antagonists. 2,2-Dicyclohexyl-5-[(dimethylamino)methyl]-1,3-oxathiolane methiodides and related 3-oxides” (J Med Chem, 1988).
# Where “and” joins values, the source holds several entries; their conditions need not be identical. Equal values may be shown once.
# Tests used:
# [1] = target: Muscarinic acetylcholine receptor; assay: Antagonist activity against Muscarinic acetylcholine receptor of guinea pig heart.; type: functional, Cavia porcellus
# [2] = target: Muscarinic acetylcholine receptor; assay: Antagonist activity against Muscarinic acetylcholine receptor of guinea pig ileum; type: functional, tissue-based, Cavia porcellus
# [3] = target: Muscarinic acetylcholine receptor; assay: Antagonist activity against Muscarinic acetylcholine receptor of rat bladder; type: functional
# Procedure, shortened: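 Longitudinal bladder strip (2 mm wide, urethra to apex) in PSS at 37 °C, recorded isometrically, equilibrated 30 min. Carbachol dose-response curves run at 30-min intervals, with the second taken as control. After 30 min antagonist incubation, the curve was repeated.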
# [4] = target: Muscarinic acetylcholine receptor; assay: Antagonist activity against Muscarinic acetylcholine receptor of guinea pig heart; type: functional, Cavia porcellus
pA2 [1],pA2 [2],pA2 [3],pA2 [4],Structure (SMILES)
6.02 and 6.05,6.92,6.34,,C[N+](C)(C)C[C@@H]1CSC(C2CCCCC2)(C2CCCCC2)O1.[I-] (stereo in doubt; (-)-2)
6.27 and 6.06,6.4,5.99,,C[N+](C)(C)C[C@@H]1C[S@+]([O-])C(C2CCCCC2)(C2CCCCC2)O1.[I-] (racemic)
6.79 and 6.65,6.69,6.36,,C[N+](C)(C)C[C@@H]1C[S@@+]([O-])C(C2CCCCC2)(C2CCCCC2)O1.[I-] (stereo in doubt; (-)-4)
6.77 and 6.63,6.24,6.03,,C[N+](C)(C)C[C@@H]1C[S@@+]([O-])C(C2CCCCC2)(C2CCCCC2)O1.[I-] (racemic)
6.37 and 6.42,6.98,6.28,,C[N+](C)(C)C[C@@H]1CSC(C2CCCCC2)(C2CCCCC2)O1.[I-] (stereo in doubt; (+)-2)
5.61 and 5.59,5.92,5.48,,C[N+](C)(C)C[C@@H]1C[S@+]([O-])C(C2CCCCC2)(C2CCCCC2)O1.[I-] (stereo in doubt; (-)-6)
6.38,6.95,6.26,6.12,C[N+](C)(C)C[C@@H]1CSC(C2CCCCC2)(C2CCCCC2)O1.[I-] (racemic)
6.45 and 6.31,6.32,6.27,,C[N+](C)(C)C[C@@H]1C[S@+]([O-])C(C2CCCCC2)(C2CCCCC2)O1.[I-] (stereo in doubt; (+)-6)
5.55 and 5.4,5.81,5.51,,C[N+](C)(C)C[C@@H]1C[S@@+]([O-])C(C2CCCCC2)(C2CCCCC2)O1.[I-] (stereo in doubt; (+)-4)
